Compounds with a hit are over-represented: about 3.9% of the library has one in this group of screens.
DNA FID counter – compounds displacing fluorescent DNA intercalator, primary screen, artefact control for HCV NS3 helicase inhibitor project, biochemical, FID fluorescence; DNA fluorescent intercalator displacement; inhibition, % at 7.9 µM; hit rate 0.17% among 290,000; AID 1845, 2009; in the data active = inhibition above about 37%;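 note: 0% = vehicle and 100% = reference compound; higher means more ethidium bromide displaced from hairpin DNA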
core dimer inh – inhibitors of HCV core protein dimerization, primary screen, biochemical, TR-FRET, high-throughput; TR-FRET GST/Flag-core106 dimerization, 1536-well; inhibition, % at 5 µM; hit rate 0.33% among 300,000; AID 1899, 2009;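 active = inhibition above the mean of all tested compounds plus 3 SD, set per screening campaign, cut at about 45% in these data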
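System – GST-tagged and Flag-tagged HCV core protein residues 1-106 · Repeats – one well for each compound · Technique – TR-FRET 671 and 617 nm emission · Doses – one concentration, 5 µM, in 0.5% DMSO · Times – 4 h, 22.5 °C incubation · Also added – Eu donor and XL665 acceptor anti-tag antibodies · Measure – percent inhibition of core106 dimerization signal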
HSF1 activator – HSF-1 activators, primary screen, NIH3T3-HGL cells, MG132 stress, luminescence, single point; NIH3T3-HGL HSF-1 luciferase reporter, 8 h; 100% = twice DMSO control signal; activation, % at 9 µM; hit rate 1.7% among 300,000; AID 504408, 2011;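 active = mean replicate activation of at least 50% with a set share of replicates each reaching 50%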;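 note: 0% = median of the neutral control wells and 100% = twice that signal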
NS3 helicase inh – inhibitors of HCV NS3 helicase, primary screen, biochemical, Cy5 molecular beacon fluorescence; Hepatitis C virus NS3 helicase; NS3 helicase DNA unwinding; inhibition, % at 10.9 µM; hit rate 0.56% among 290,000; AID 1800, 2009;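 active = inhibition above the mean of all tested compounds plus 3 SD, set per campaign, cut at about 35% in these data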;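 note: 0% = DMSO wells and 100% = thioflavine S control wells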
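System: HCV NS3 helicase fragment; control set: DMSO and thioflavine S; technique: Cy5 fluorescence at 0 and 60 min, beacon hairpin quenching; reagent: beacon DNA duplex substrate plus ATP; replicates: singlicate; schedule: 1 h reaction at 25 °C, ATP-initiated; medium: MOPS buffer pH 6.5 with MgCl2, DTT, Tween20, BSA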
HSF1 inhib – HSF1 inhibitors in luciferase reporter cells, primary screen, cell-based, NIH3T3, luminescence | NIH3T3-HGL HSE-luciferase, MG132-induced, luminescence 8 h; active compounds read low | activity change, negative = inhibition, % at 7.5 µM (by protocol) | hit rate 0.77% among 300,000 | AID 2098, 2009;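 active = more than half of replicate wells show activity change below -50%, luminescence cut by over half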;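 note: luciferase reports HSF-1 transcriptional activity via heat shock element; 0% = median of DMSO wells and -100% = zero luminescence signal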
HSP90 refold inh – HSP90 inhibitors, primary screen, cell lysate, luminescence; Heat shock protein HSP 90 (rabbit reticulocyte lysate; luciferase refolding); Rabbit reticulocyte lysate, luciferase refolding luminescence, 3 h; inhibition, % at 5.6 µM; hit rate 0.91% among 290,000;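 active = inhibition above the screen-wide mean plus 3 SD, computed separately per campaign, cut at about 16% in these data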;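 note: 0% = DMSO wells and 100% = 60 µM geldanamycin wells; inhibitors lower the luminescence because luciferase stays unfolded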
Starred values were filed as active, the others as inactive; . = no result shown.

SMILES	DNA FID counter	core dimer inh	HSF1 activator	NS3 helicase inh	HSF1 inhib	HSP90 refold inh
CN(CCC#N)C(=S)Nc1ccc(Oc2ccccc2)cc1	-7.7	-9.9	-13.7	-1.9	-8.2	1.6
N#CC(c1nc2ccccc2nc1N1CCCC1)S(=O)(=O)c1cccs1 (centres undefined)	4.7	7.9	-18.7	20.6	-6.2	2.9
Cc1ccc(C(=O)N/C(=C\c2sccc2C)C(=O)NCc2ccncc2)cc1	-3.7	-8.0	5.4	10.8	0.0	-5.3
COc1ccc(N=Nc2ccc(O)c3ncccc23)cc1	-5.4	-1.1	-28.0	12.3	-25.7	0.3
COc1ccccc1NC(=O)CSc1nn2c(=O)c(C)nnc2s1	-6.7	-4.8	-9.4	2.9	-8.4	2.9
COc1cc2nc(NC(=O)c3ccc(Cl)cc3)sc(=O)c2cc1OC	-1.8	4.8	56.9*	-3.1	8.2	0.9
CCN1CCN(Cc2ccc(NC(=O)c3ccc(C)c(NC(=O)c4cccc5[nH]ccc45)c3)cc2C(F)(F)F)CC1	.	-8.9	-61.5	.	-55.0*	.
CCOc1cccc(/C=C2\NC(=S)N(c3ccccc3)C2=O)c1O	-4.4	-17.5	102.1*	-7.4	81.9	-0.3
COc1cccc(C(C[N+](=O)[O-])c2c(C)[nH]n(-c3ccccc3)c2=O)c1 (centres undefined)	-11.8	17.5	277.6*	2.2	213.6	42.1*
CC(=O)N(C)C1=C(O)c2ccccc2C(=O)C1=O	9.5	-4.2	-92.0	3.8	-89.7*	7.5
COc1cc(/C=C2/CCc3ccccc3C2=O)cc(OC)c1OC	-14.3	8.5	72.6*	-9.9	42.9	1.5
Cn1cc(S(=O)(=O)Nc2ccc(Br)cc2F)c(=O)n(C)c1=O	-6.4	-1.9	-17.5	5.4	-5.8	-0.6
O=C(Nc1ccc(Cl)cc1Cl)c1ccc2c(=O)n3c(nc2c1)CCC3	.	22.9	36.9	.	26.9	.
O=C(O)C(Oc1ccc2cc(-c3ccc(Cl)cc3)c(=O)oc2c1)c1ccccc1 (centres undefined)	-19.1	.	-9.8	15.3	-5.2	-4.5
C[n+]1cn(CC(O)COCc2ccccc2)c2ccccc21 (centres undefined)	0.9	0.9	8.4	-3.8	-11.8	-4.3
COC(=O)c1c(C)oc2ccc(N(C(=O)Oc3ccccc3)S(=O)(=O)c3ccc(Cl)c([N+](=O)[O-])c3)cc12	-0.8	64.4*	72.0*	7.8	60.0	-5.8
O=C(CSc1nnc(-c2ccco2)c(-c2ccco2)n1)Nc1ccccc1	-9.0	50.8*	-6.1	24.5	4.4	-1.1
N#C/C(=C\c1ccc(Cl)cc1)c1nc2ncccc2[nH]1	0.3	2.1	53.7*	22.1	20.1	0.4
COc1ccc(NC(=O)CCSc2ccc(F)cc2)cc1	-10.3	2.5	55.5*	-6.2	21.6	-0.5
Cc1ccc(CNC(=O)CCS(=O)(=O)c2ccc(C)cc2)cc1	-1.9	-4.1	-5.9	1.3	-2.9	1.4
COc1ccccc1C(=O)COC(=O)CNC(=O)c1ccc(Br)o1	.	-1.8	-1.4	.	-3.9	.
COC(=O)c1ccc2c(=O)[nH]c(CN3c4ccccc4CC3C)nc2c1 (centres undefined)	-6.4	24.8	-1.9	0.9	1.8	-0.7
CCCCC(=O)Nc1ccc(C(=O)Nc2ccc(S(=O)(=O)Nc3nccc(C)n3)cc2)cc1	-29.0	-2.4	-72.4	-0.4	-64.1*	-3.0
CC1(C)Cc2ccccc2-c2nnnn21	-0.3	1.9	-1.2	0.6	-4.5	7.5
C/C=C/c1ccc(OCC(=O)Nc2cc(OC)c(OC)c(OC)c2)c(OC)c1	-29.9	-2.0	-60.0	-5.1	-52.3*	-2.2
SMILES	DNA FID counter	core dimer inh	HSF1 activator	NS3 helicase inh	HSF1 inhib	HSP90 refold inh
Cc1csc(NC(=O)C(Cc2ccccc2)n2cccc2)n1 (centres undefined)	-4.9	18.3	1.8	-0.9	-14.0	0.8
Cc1cccc2sc(NC(=O)C3CCCO3)nc12 (centres undefined)	-4.3	4.9	63.4*	1.0	30.3	-1.6
COC(=O)c1ccc(NC(=O)c2nc(S(=O)(=O)Cc3cccc(C)c3)ncc2Cl)cc1	-16.2	0.1	-88.3	-12.9	-86.0*	0.5
Nc1nonc1C(=O)NCCNC(=O)c1ccc(Cl)cc1	-2.5	2.7	5.2	-3.3	-6.8	-0.5
CC(=O)Nc1ccc2c(c1)C(=O)c1ccccc1C2=O	11.1	5.9	30.3	3.4	24.9	-0.7
O=C1CC(/C=C/c2ccc(Cl)cc2)=Nc2ccccc2N1	-18.0	7.4	70.3*	-7.4	62.8	0.8
C/C(=N\O)c1ccc2[nH]ccc2c1	2.6	-1.2	19.0	-2.5	8.7	0.5
CCOc1ccc(C2N(c3ccc(OC)cc3)C(=O)C3CCCN32)cc1OC (centres undefined)	4.0	-3.2	6.9	-10.1	-0.6	0.8
N#Cc1nc(-c2cccs2)oc1NCc1ccc(Cl)cc1	-3.3	9.5	62.9*	2.6	16.3	-4.5
O=C(Cc1ccccc1[N+](=O)[O-])NCc1ccc(Cl)cc1Cl	-385.3	-2.5	80.7*	6.7	39.4	0.0
CCOc1cc2c(cc1OCC)C(c1ccc(OC)cc1)N(c1ccccc1)C(=O)C2 (centres undefined)	-38.1	1.2	-89.5	-0.6	-85.1*	2.4
COc1cc(/C=C2\C(=O)N(c3ccc(NC(C)=O)cc3)N=C2c2ccccc2)ccc1O	-3.5	-11.1	8.3	-4.2	23.7	16.3*
Cn1c(=O)c2c(nc(Br)n2Cc2nnc(N)s2)n(C)c1=O	-0.2	0.6	-13.8	2.3	-4.6	-2.4
CC(NC(=O)C(=O)NCCN1CCN(C(=O)c2ccccc2Br)CC1)c1ccccc1 (centres undefined)	-34.0	0.4	3.1	3.2	-13.9	-2.6
CC(Sc1nc2ccccc2s1)C(=O)N(C)Cc1ccccc1 (centres undefined)	-31.6	2.5	2.9	-4.4	-4.7	3.3
CC(=O)Nc1ccc(N/C=C/C(=O)C(C)(C)C)cc1	-2.5	-3.5	62.6*	-0.7	34.7	-1.5
COc1ccccc1C(=O)NCCC(=O)N(C)Cc1ccc(C)o1	-14.7	-4.0	6.7	4.3	2.5	-2.3
COc1ccc(/C=N/NS(=O)(=O)c2ccc(F)cc2)cc1COc1cc(F)ccc1[N+](=O)[O-]	10.8	48.5*	16.9	-0.8	11.9	2.9
O=C(O)C1C2CCC(O2)C1C(=O)Nc1ccc(F)cc1 (centres undefined)	3.5	-5.5	-4.5	-8.9	2.7	1.0
COc1cc(O)c(C(=O)/C=C/c2ccccc2)c(OC)c1	-3.2	2.0	107.4*	-3.1	125.0	2.7
Clc1cccc(/C=N/Nc2nnc(Cl)c3ccccc23)c1	-4.3	-2.6	57.5*	0.1	49.7	-0.9

Screening data: PubChem, several laboratories
